# ChEMBL document CHEMBL1671645, “Pharmacokinetics and absorption of posaconazole oral suspension under various gastric conditions in healthy volunteers” (Antimicrob Agents Chemother, 2009)
# Tests used:
# [1] = AUC in fasted healthy human at 400 mg administered as single dose suspension coadministered with acidic carbonated beverage and proton pump inhibitor; assay type: ADME, organism-based; conditions: plasma
# How it was run: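 This was a four-way crossover in 12 healthy subjects with 7–10 day washouts. Each took one fasting 400 mg oral suspension dose, with 12 oz ginger ale and/or esomeprazole 40 mg once each morning on days −2 to 1, with dosing on day 1. Plasma was sampled 0–168 h and measured by LC-MS/MS (LLOQ 5.00 ng/ml). Analysis was noncompartmental, with CL/F = dose/AUC_I and V/F = (CL/F)/K.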
# Homo sapiens [2] = assay: AUC in healthy human at 200 mg QID, po administered as suspension for 7 days coadministered with nutritional supplement; assay type: ADME, organism-based, Plasma; conditions: in vivo, 168 h
# How it was run: (§1)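 Twelve healthy subjects took oral suspension for 7 days as 400 mg BID or 200 mg QID, either fasting or with a Boost-type nutritional supplement, in a crossover with 14–21 day washouts. Nonfat snacks of 800 cal/day or less were allowed. Plasma was sampled 0–168 h after the day-7 morning dose only and analysed by LC-MS/MS. AUC is AUC_τ, normalized to dose.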
# [3] = AUC in fasted healthy human at 400 mg administered as single dose suspension after consumption of high fat meal; assay type: ADME, organism-based; conditions: plasma
# How it was run: (§2)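 In a crossover of 12 healthy subjects, each took a single 400 mg oral suspension dose 5 min before, midway through (about 10 min into a 20-min meal), or 20 min after a high-fat meal of about 50 g fat. Plasma was drawn 0–168 h and measured by LC-MS/MS. Parameters are noncompartmental, with AUC to the last measurable time.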
# [4] = Tmax in fasted healthy human at 400 mg administered as single dose suspension after 20 mins after consumption of high fat meal; assay type: ADME, organism-based; conditions: in vivo
# How it was run: (§3)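 Single oral suspension dose in healthy volunteers while fasting, 5 min before, midway through (about 10 min into a 20-min meal), or 20 min after a high-fat meal (approx 50 g fat); four-way crossover, 7–10-day washout. Plasma 0–168 h by LC-MS/MS (LLOQ 5.00 ng/ml). t1/2 = ln(2)/K; Tmax median.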
# [5] = Tmax in healthy human at 400 mg administered as single dose suspension coadministered with nutritional supplement and 10 mg metoclopramide; assay type: ADME, organism-based; conditions: in vivo
# How it was run: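 Single oral suspension dose with nutritional supplement, alone or with metoclopramide 10 mg orally three times daily on the day before and the day of dosing; three-way crossover, 7–10-day washout. EDTA plasma predose to 168 h, LC-MS/MS (LLOQ 5.00 ng/ml). t1/2 = ln(2)/K from terminal slope; Tmax median.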
# Homo sapiens [6] = assay: Apparent total body clearance in healthy human at 400 mg BID, po administered as suspension for 7 days coadministered with nutritional supplement; assay type: ADME, organism-based; conditions: in vivo, 168 h; how it was run: as §1
# [7] = Apparent total body clearance in fasted healthy human at 400 mg administered as single dose suspension 5 mins before consumption of high fat meal; assay type: ADME, organism-based; conditions: in vivo; how it was run: as §2
# [8] = Apparent total body clearance in healthy human at 400 mg administered as single dose suspension coadministered with nutritional supplement and 4 mg loperamide as two 2 mg tablets; assay type: ADME, organism-based; conditions: in vivo, po
# How it was run: (§4)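 A three-way crossover in 13 healthy subjects gave one 400 mg oral suspension dose with a nutritional supplement, either alone, with metoclopramide 10 mg orally three times daily on the day before and the day of dosing, or with a single 4 mg dose of loperamide. Plasma was taken 0–168 h for LC-MS/MS. Analysis was noncompartmental.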
# [9] = Half life in fasted healthy human at 400 mg administered as single dose suspension 5 mins before consumption of high fat meal; assay type: ADME, organism-based; conditions: in vivo; how it was run: as §3
# [10] = Apparent volume of distribution in fasted healthy human at 400 mg administered as single dose suspension; assay type: ADME, organism-based; conditions: in vivo, read-out: Vc/F
# [11] = Apparent volume of distribution in healthy human at 400 mg administered as single dose suspension coadministered with nutritional supplement and 4 mg loperamide as two 2 mg tablets; assay type: ADME, organism-based; conditions: in vivo, po, read-out: Vc/F; how it was run: as §4
# Homo sapiens [12] = assay: Toxicity in healthy human assessed as adverse events at 400 mg administered as single dose suspension; assay type: organism-based; conditions: in vivo
# How it was run: (§5)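 Healthy volunteers monitored for adverse events, vital signs, clinical laboratory values and 12-lead ECG. Adverse events tabulated by body system or organ class and severity and summarized by treatment across the crossover regimens.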
# Homo sapiens [13] = assay: Toxicity in healthy human assessed as adverse events at 400 mg administered as single dose suspension coadministered with proton pump inhibitor; assay type: organism-based; set-up: scale not given: the % may be the effect or the level left; conditions: in vivo; how it was run: as §5
# Homo sapiens [14] = assay: Toxicity in healthy human assessed as adverse events at 400 mg administered as single dose suspension coadministered with acidic carbonated beverage and proton pump inhibitor; assay type: organism-based; set-up: scale not given: the % may be the effect or the level left; conditions: in vivo; how it was run: as §5
# Homo sapiens [15] = assay: Toxicity in healthy human assessed as adverse events at 400 mg BID, po administered as suspension for 7 days coadministered with nutritional supplement; assay type: organism-based; conditions: in vivo, 168 h; how it was run: as §5
# Homo sapiens [16] = assay: Toxicity in healthy human assessed as adverse events at 200 mg QID, po administered as suspension for 7 days; assay type: organism-based; conditions: in vivo, 168 h; how it was run: as §5
# Homo sapiens [17] = assay: Toxicity in healthy human assessed as adverse events at 400 mg administered as single dose suspension coadministered with nutritional supplement; assay type: organism-based; conditions: in vivo; how it was run: as §5
# Homo sapiens [18] = assay: Toxicity in healthy human assessed as asthenia at 400 mg BID, po administered as suspension for 7 days; assay type: organism-based; conditions: in vivo, 168 h; how it was run: as §5
# Homo sapiens [19] = assay: Toxicity in healthy human assessed as asthenia at 200 mg QID, po administered as suspension for 7 days coadministered with nutritional supplement; assay type: organism-based; conditions: in vivo, 168 h; how it was run: as §5
# Homo sapiens [20] = assay: Toxicity in healthy human assessed as nausea at 400 mg administered as single dose suspension coadministered with nutritional supplement; assay type: organism-based; conditions: in vivo
# How it was run: (§6)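 Three-way randomized crossover in 13 healthy volunteers with a 7- to 10-day washout. Each period was one 400-mg oral posaconazole suspension dose with a nutritional supplement. Metoclopramide 10 mg was given orally three times daily on the day before and the day of dosing; loperamide was a single 4 mg. Safety was assessed from adverse events, tabulated by body system and severity per treatment.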
# Homo sapiens [21] = assay: Toxicity in healthy human assessed as fatigue at 400 mg administered as single dose suspension coadministered with nutritional supplement; assay type: organism-based; conditions: in vivo; how it was run: as §6
# Homo sapiens [22] = assay: Toxicity in healthy human assessed as fatigue at 400 mg administered as single dose suspension coadministered with nutritional supplement and 10 mg metoclopramide; assay type: organism-based; conditions: in vivo; how it was run: as §6
# Homo sapiens [23] = assay: Toxicity in healthy human assessed as dizziness at 400 mg administered as single dose suspension coadministered with nutritional supplement and 4 mg loperamide as two 2 mg tablets; assay type: organism-based; conditions: in vivo; how it was run: as §6
# [24] = Cmax in plasma in hematopoietic stem cell transplant recipient human with GVHD; assay type: ADME, organism-based
# [25] = Cmax in fasted healthy human plasma at 400 mg administered as single dose suspension; assay type: ADME, organism-based; set-up: dose 400 mg
# [26] = Cmax in fasted healthy human plasma at 400 mg administered as single dose suspension after 20 mins after consumption of high fat meal; assay type: ADME, organism-based; set-up: dose 400 mg; how it was run: as §2
# [27] = Cmax in healthy human plasma at 400 mg administered as single dose suspension coadministered with nutritional supplement and 4 mg loperamide as two 2 mg tablets; assay type: ADME, organism-based; set-up: dose 400 mg; conditions: po
# How it was run: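 Oral suspension (40 mg/ml) single dose with nutritional supplement plus loperamide 4 mg single dose, healthy volunteers, three-way crossover with 7–10-day washout. EDTA plasma drawn predose and 1–168 h postdose. LC-MS/MS assay (LLOQ 5.00 ng/ml). Noncompartmental parameters; Tmax reported as median (range).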
smiles,measurement,setting,value
CC[C@@H]([C@H](C)O)n1ncn(-c2ccc(N3CCN(c4ccc(OC[C@@H]5CO[C@@](Cn6cncn6)(c6ccc(F)cc6F)C5)cc4)CC3)cc2)c1=O [POSACONAZOLE],AUC,[1],4180 ng·h/mL
same,AUC,Homo sapiens [2],112000 ng·h/mL
same,AUC,[3],21000 ng·h/mL
same,Tmax,[4],6 h
same,Tmax,[5],5 h
same,CL/F,Homo sapiens [6],33.9 L/h
same,CL/F,[7],957 mL/min
same,CL/F,[8],743 mL/min
same,half-life,[9],23.9 h
same,Vd/F,[10],3330 L
same,Vd/F,[11],1750 L
same,Activity,Homo sapiens [12],25%
same,Activity,Homo sapiens [13],25%
same,Activity,Homo sapiens [14],25%
same,Activity,Homo sapiens [15],75%
same,Activity,Homo sapiens [16],75%
same,Activity,Homo sapiens [17],38%
same,Activity,Homo sapiens [18],25%
same,Activity,Homo sapiens [19],25%
same,Activity,Homo sapiens [20],23%
same,Activity,Homo sapiens [21],15%
same,Activity,Homo sapiens [22],15%
same,Activity,Homo sapiens [23],15%
same,Cmax,[24],1460 ng/mL
same,Cmax,[25],151 ng/mL
same,Cmax,[26],544 ng/mL
same,Cmax,[27],294 ng/mL
